Data taken from ChEMBL document CHEMBL1147968, “Novel lbeta-methylcarbapenems having cyclic sulfonamide moieties: synthesis and evaluation of in vitro antibacterial activity” (2007).

What was measured:
Enterococcus faecium = assay: Antibacterial activity against Streptococcus faecium 77A after 18 to 24 hrs by agar dilution method; format: functional
How it was run: (§1)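 MICs were determined by agar dilution on test agar. An overnight tryptosoy broth culture was diluted in the same broth to about 10⁶ cells/mL and spotted with an inoculating device onto agar containing serial twofold dilutions of compound. Plates were incubated at 37 °C for 18–20 h, and the MIC was the lowest concentration with no visible growth.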

Streptococcus agalactiae [1] = assay: Antibacterial activity against Streptococcus agalactiae B after 18 to 24 hrs by agar dilution method; format: functional; how it was run: as §1
Enterococcus durans = assay: Antibacterial activity against Streptococcus durans D after 18 to 24 hrs by agar dilution method; format: functional; how it was run: as §1
Salmonella paratyphi = assay: Antibacterial activity against Salmonella paratyphi A after 18 to 24 hrs by agar dilution method; format: functional, Salmonella enterica subsp. enterica serovar Paratyphi A; conditions: Salmonella enterica
How it was run: (§2)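 Agar dilution on test agar with serial twofold dilutions of compound. Overnight tryptosoy broth cultures diluted in the same broth to about 10⁶ cells/mL, then applied with an inoculating device. Plates incubated at 37 °C for 18–20 h.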

Priestia megaterium = assay: Antibacterial activity against Bacillus megaterium after 18 to 24 hrs by agar dilution method; format: functional; how it was run: as §1
Pseudomonas aeruginosa [2] = assay: Antibacterial activity against Pseudomonas aeruginosa 9027 after 18 to 24 hrs by agar dilution method; format: functional; how it was run: as §1
Staphylococcus aureus [3] = assay: Antibacterial activity against Staphylococcus aureus 1218 after 18 to 24 hrs by agar dilution method; format: functional; how it was run: as §1
Staphylococcus = assay: Antibacterial activity against coagulase negative Staphylococcus after 18 to 24 hrs by agar dilution method; format: functional
How it was run: (§3)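 Agar dilution on test agar holding serial twofold dilutions of compound. Overnight tryptosoy broth cultures were diluted in the same broth to about 10⁶ cells/mL and spotted with an inoculating device. Plates were incubated at 37 °C for 18–20 h.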

Enterococcus faecalis = assay: Antibacterial activity against Enterococcus faecalis 2347 after 18 to 24 hrs by agar dilution method; format: functional; how it was run: as §1
Streptococcus pyogenes = assay: Antibacterial activity against Streptococcus pyogenes 9889 after 18 to 24 hrs by agar dilution method; format: functional; how it was run: as §3
Streptococcus agalactiae [4] = assay: Antibacterial activity against Streptococcus agalactiae 32 after 18 to 24 hrs by agar dilution method; format: functional; how it was run: as §1
Streptococcus pneumoniae = assay: Antibacterial activity against Streptococcus pneumoniae 0025 after 18 to 24 hrs by agar dilution method; format: functional; how it was run: as §1
Haemophilus influenzae = assay: Antibacterial activity against Haemophilus influenzae 1210 after 18 to 24 hrs by agar dilution method; format: functional; how it was run: as §1
Escherichia coli [5] = assay: Antibacterial activity against Escherichia coli 04 after 18 to 24 hrs by agar dilution method; format: functional; how it was run: as §1
Klebsiella pneumoniae [6] = assay: Antibacterial activity against Klebsiella pneumoniae 523 after 18 to 24 hrs by agar dilution method; format: functional; how it was run: as §1
Citrobacter freundii = assay: Antibacterial activity against Citrobacter freundii 323 after 18 to 24 hrs by agar dilution method; format: functional; how it was run: as §1
Enterobacter cloacae [7] = assay: Antibacterial activity against Enterobacter cloacae 34 after 18 to 24 hrs by agar dilution method; format: functional; how it was run: as §1
Serratia marcescens [8] = assay: Antibacterial activity against Serratia marcescens 3349 after 18 to 24 hrs by agar dilution method; format: functional; how it was run: as §1
Acinetobacter baumannii = assay: Antibacterial activity against Acinetobacter baumannii 2289 after 18 to 24 hrs by agar dilution method; format: functional; how it was run: as §1
Pseudomonas aeruginosa [9] = assay: Antibacterial activity against Pseudomonas aeruginosa 5455 after 18 to 24 hrs by agar dilution method; format: functional; how it was run: as §1
Staphylococcus aureus [10] = assay: Antibacterial activity against Staphylococcus aureus giorgio after 18 to 24 hrs by agar dilution method; format: functional; how it was run: as §1
Staphylococcus aureus [11] = assay: Antibacterial activity against Staphylococcus aureus 209P after 18 to 24 hrs by agar dilution method; format: functional; how it was run: as §1
Staphylococcus aureus [12] = assay: Antibacterial activity against Staphylococcus aureus 503 after 18 to 24 hrs by agar dilution method; format: functional; how it was run: as §1
Micrococcus luteus = assay: Antibacterial activity against Micrococcus luteus ATCC 9341 after 18 to 24 hrs by agar dilution method; format: functional; how it was run: as §1
Pseudomonas aeruginosa [13] = assay: Antibacterial activity against Pseudomonas aeruginosa 77/2 after 18 to 24 hrs by agar dilution method; format: functional; how it was run: as §1
Pseudomonas aeruginosa [14] = assay: Antibacterial activity against Pseudomonas aeruginosa 110/2 after 18 to 24 hrs by agar dilution method; format: functional; how it was run: as §1
Pseudomonas aeruginosa [15] = assay: Antibacterial activity against Pseudomonas aeruginosa 880/2 after 18 to 24 hrs by agar dilution method; format: functional; how it was run: as §1
Burkholderia cepacia = assay: Antibacterial activity against Pseudomonas cepacia after 18 to 24 hrs by agar dilution method; format: functional; how it was run: as §1
Escherichia coli [16] = assay: Antibacterial activity against Escherichia coli 086 after 18 to 24 hrs by agar dilution method; format: functional; how it was run: as §1
Escherichia coli [17] = assay: Antibacterial activity against Escherichia coli 0114 after 18 to 24 hrs by agar dilution method; format: functional; how it was run: as §1
Escherichia coli [18] = assay: Antibacterial activity against Escherichia coli 0126 after 18 to 24 hrs by agar dilution method; format: functional; how it was run: as §1
Escherichia coli [19] = assay: Antibacterial activity against Escherichia coli V6311/65 after 18 to 24 hrs by agar dilution method; format: functional; how it was run: as §1
Escherichia coli [20] = assay: Antibacterial activity against Escherichia coli TEM after 18 to 24 hrs by agar dilution method; format: functional; how it was run: as §1
Escherichia coli [21] = assay: Antibacterial activity against Escherichia coli 1507 after 18 to 24 hrs by agar dilution method; format: functional; how it was run: as §1
Salmonella typhimurium = assay: Antibacterial activity against Salmonella Typhimurium after 18 to 24 hrs by agar dilution method; format: functional, Salmonella enterica subsp. enterica serovar Typhimurium; conditions: Salmonella enterica; how it was run: as §1
Salmonella typhi = assay: Antibacterial activity against Salmonella typhi after 18 to 24 hrs by agar dilution method; format: functional, Salmonella enterica subsp. enterica serovar Typhi; conditions: Salmonella enterica; how it was run: as §2
Salmonella = assay: Antibacterial activity against Salmonella orion after 18 to 24 hrs by agar dilution method; format: functional; how it was run: as §1
[22] = Antibacterial activity against Salmonella give after 18 to 24 hrs by agar dilution method; format: functional, Salmonella enterica subsp. enterica serovar Give; conditions: Salmonella enterica; how it was run: as §1
Serratia marcescens [23] = assay: Antibacterial activity against Serratia marcescens 370 after 18 to 24 hrs by agar dilution method; format: functional; how it was run: as §1
Klebsiella pneumoniae [24] = assay: Antibacterial activity against Klebsiella pneumoniae 477 after 18 to 24 hrs by agar dilution method; format: functional; how it was run: as §1
Proteus mirabilis [25] = assay: Antibacterial activity against Proteus mirabilis 112/3 after 18 to 24 hrs by agar dilution method; format: functional; how it was run: as §1
Enterobacter cloacae [26] = assay: Antibacterial activity against Enterobacter cloacae after 18 to 24 hrs by agar dilution method; format: functional; how it was run: as §1
Enterobacter cloacae [27] = assay: Antibacterial activity against Enterobacter cloacae 417 after 18 to 24 hrs by agar dilution method; format: functional; how it was run: as §1
Serratia marcescens [28] = assay: Antibacterial activity against Serratia marcescens 6093 after 18 to 24 hrs by agar dilution method; format: functional; how it was run: as §1
Serratia marcescens [29] = assay: Antibacterial activity against Serratia marcescens 14273 after 18 to 24 hrs by agar dilution method; format: functional; how it was run: as §1
Proteus mirabilis [30] = assay: Antibacterial activity against Proteus mirabilis 174/3 after 18 to 24 hrs by agar dilution method; format: functional; how it was run: as §1
Proteus vulgaris = assay: Antibacterial activity against Proteus vulgaris 868 after 18 to 24 hrs by agar dilution method; format: functional; how it was run: as §1
Providencia rettgeri [31] = assay: Antibacterial activity against Proteus rettgeri 936 after 18 to 24 hrs by agar dilution method; format: functional; how it was run: as §1
Providencia rettgeri [32] = assay: Antibacterial activity against Proteus rettgeri 937 after 18 to 24 hrs by agar dilution method; format: functional; how it was run: as §1
Pasteurella multocida = assay: Antibacterial activity against Pasteurella multocida after 18 to 24 hrs by agar dilution method; format: functional; how it was run: as §1
Trueperella pyogenes = assay: Antibacterial activity against Corynebacterium pyogenes after 18 to 24 hrs by agar dilution method; format: functional; how it was run: as §1
[33] = system: Corynebacterium diphtheriae; assay: Antibacterial activity against Corynebacterium diphtheriae after 18 to 24 hrs by agar dilution method; format: functional; how it was run: as §1
Bacillus subtilis = assay: Antibacterial activity against Bacillus subtilis ATCC 6633 after 18 to 24 hrs by agar dilution method; format: functional; how it was run: as §1
[34] = Antibacterial activity against Salmonella oranienburg after 18 to 24 hrs by agar dilution method; format: functional, Salmonella enterica subsp. enterica serovar Oranienburg; conditions: Salmonella enterica; how it was run: as §1

Measured: MIC

C[C@@H](O)C1C(=O)N2C(C(=O)O)=C(S[C@@H]3CN[C@H](CN4CCCN(C)S4(=O)=O)C3)[C@H](C)C12 (stereo partly drawn)
0.2 µg/mL: Proteus mirabilis [25] | Serratia marcescens [28] | Proteus mirabilis [30]
0.8 µg/mL: Pseudomonas aeruginosa [14]
1.6 µg/mL: Pseudomonas aeruginosa [2] | Pseudomonas aeruginosa [13]
3.12 µg/mL: Enterococcus faecalis | Haemophilus influenzae | Acinetobacter baumannii
0.02 µg/mL: Streptococcus agalactiae [1] | Staphylococcus aureus [11] | Micrococcus luteus | Escherichia coli [16] | Escherichia coli [17] | Escherichia coli [18] | Escherichia coli [21] | Enterobacter cloacae [27]
0.05 µg/mL: Salmonella paratyphi | Priestia megaterium | Staphylococcus aureus [10] | Escherichia coli [19] | Klebsiella pneumoniae [24] | Pasteurella multocida
0.1 µg/mL: Enterococcus durans | Salmonella typhimurium | Salmonella | [22] | Serratia marcescens [23] | [34]
0.01 µg/mL: Streptococcus pneumoniae | Staphylococcus aureus [12] | Escherichia coli [20] | Enterobacter cloacae [26] | Trueperella pyogenes | [33]
< 0.01 µg/mL: Enterococcus faecium | Streptococcus pyogenes | Streptococcus agalactiae [4]
0.049 µg/mL: Staphylococcus | Serratia marcescens [8]
1.56 µg/mL: Pseudomonas aeruginosa [9]
0.025 µg/mL: Escherichia coli [5] | Klebsiella pneumoniae [6] | Citrobacter freundii | Enterobacter cloacae [7]
0.4 µg/mL: Pseudomonas aeruginosa [15] | Burkholderia cepacia | Serratia marcescens [29] | Proteus vulgaris | Providencia rettgeri [31] | Providencia rettgeri [32]
0.03 µg/mL: Salmonella typhi | Bacillus subtilis
6.25 µg/mL: Staphylococcus aureus [3]

CC1CN(C[C@@H]2C[C@H](SC3=C(C(=O)O)N4C(=O)C([C@@H](C)O)C4[C@H]3C)CN2)S(=O)(=O)N1 (stereo partly drawn)
25 µg/mL: Staphylococcus aureus [3] | Enterococcus faecalis | Acinetobacter baumannii | Pseudomonas aeruginosa [9]
0.391 µg/mL: Staphylococcus
0.04 µg/mL: Streptococcus pyogenes | Streptococcus agalactiae [4] | Streptococcus pneumoniae
12.5 µg/mL: Haemophilus influenzae
0.198 µg/mL: Escherichia coli [5] | Klebsiella pneumoniae [6] | Citrobacter freundii
0.195 µg/mL: Enterobacter cloacae [7] | Serratia marcescens [8]
